Test results from paper PMC5131535 (ACS chemical neuroscience, 2016).
“And” between values parts separate entries of the source, which are not always exact repeats. Equal entries are not always repeated. Where two headings read alike, the source gives them in different places. Blank lines part the entries; values can stand above or below the molecule they belong to.

How the values were obtained:
Kir7.1 [1] = details: read-out: Kir7.1 IC50 EP, cited from earlier work
ROMK [2] = details: read-out: ROMK IC50 Tl+; ref [16]; cited from earlier work
ROMK [3] = details: read-out: ROMK IC50 EP, cited from earlier work
[4] = Protein binding in plasma; details: mouse
Kir6.2/SUR1 = Kir6.2/SUR1 (Homo sapiens, UniProt Q14654); test: Tl+ flux selectivity assay, Kir6.2/SUR1; type: cell-based; details: Thallium flux, Kir7.1 over Kir6.2/SUR1
In short: (§1)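 Tetracycline-inducible stable T-REx-HEK-293 lines, induced overnight with 1 µg/ml tetracycline in DMEM/10% dialyzed FBS. Cells loaded 1 hr with 1.2 µM Thallos-AM in HBSS/20 mM HEPES pH 7.3 with 0.01% Pluronic F-127. Baseline fluorescence (ex 470, em 540 nm) read at 1 Hz before adding stimulus buffer with 1.8 mM Tl₂SO₄. Traces normalized to first point and vehicle-subtracted; slope taken 5–20 s post-Tl⁺; IC50 by nonlinear regression of CRCs.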

Kir2.1 [5] = molecular target: T1, Kir2.1 (Homo sapiens, UniProt P63252); test: Tl+ flux selectivity assay, Kir2.1; type: cell-based; details: Thallium flux, Kir7.1 over Kir2.1
T1 sequence (P63252 1-427): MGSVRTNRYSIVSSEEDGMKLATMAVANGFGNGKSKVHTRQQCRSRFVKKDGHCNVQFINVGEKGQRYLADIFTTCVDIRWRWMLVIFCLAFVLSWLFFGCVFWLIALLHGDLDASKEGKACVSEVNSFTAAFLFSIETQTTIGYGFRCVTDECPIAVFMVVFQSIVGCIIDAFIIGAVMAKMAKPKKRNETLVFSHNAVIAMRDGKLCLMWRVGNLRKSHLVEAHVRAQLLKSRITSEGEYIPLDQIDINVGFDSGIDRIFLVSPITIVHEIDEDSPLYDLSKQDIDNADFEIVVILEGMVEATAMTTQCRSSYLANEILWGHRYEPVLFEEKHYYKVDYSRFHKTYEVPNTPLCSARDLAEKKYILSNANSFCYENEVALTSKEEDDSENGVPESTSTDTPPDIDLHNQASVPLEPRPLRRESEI
In short: as §1

[6] = Protein binding in plasma; details: human
[7] = Protein binding in plasma; details: rat
Kir2.3 = molecular target: T2, Kir2.3 (Homo sapiens, UniProt P48050); test: Tl+ flux selectivity assay, Kir2.3; type: cell-based; details: Thallium flux, Kir7.1 over Kir2.3
T2 sequence (P48050 1-445): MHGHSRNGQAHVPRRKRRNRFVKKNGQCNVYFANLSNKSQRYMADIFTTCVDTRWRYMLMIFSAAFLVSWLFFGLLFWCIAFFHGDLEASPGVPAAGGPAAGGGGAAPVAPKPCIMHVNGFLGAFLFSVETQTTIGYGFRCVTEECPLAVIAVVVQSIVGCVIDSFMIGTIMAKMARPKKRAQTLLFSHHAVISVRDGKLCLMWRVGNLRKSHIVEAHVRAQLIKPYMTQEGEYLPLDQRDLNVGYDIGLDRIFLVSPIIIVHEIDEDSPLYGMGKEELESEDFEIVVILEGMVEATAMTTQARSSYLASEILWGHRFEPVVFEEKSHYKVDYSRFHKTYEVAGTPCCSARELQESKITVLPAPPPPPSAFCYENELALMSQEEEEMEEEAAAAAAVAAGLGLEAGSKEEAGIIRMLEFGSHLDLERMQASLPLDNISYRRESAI

Kir1.1 = test: Tl+ flux selectivity assay, Kir1.1; type: cell-based; details: Thallium flux, Kir7.1 over Kir1.1
In short: as §1

Kir7.1 [8] = molecular target: T3, Kir7.1 (Homo sapiens, UniProt O60928, M125R); test: Whole-cell patch clamp electrophysiology, Kir7.1; type: cell-based; details: Kir7.1 IC50 (Patch clamp), -120 mV
T3 sequence (O60928 1-360 M125R): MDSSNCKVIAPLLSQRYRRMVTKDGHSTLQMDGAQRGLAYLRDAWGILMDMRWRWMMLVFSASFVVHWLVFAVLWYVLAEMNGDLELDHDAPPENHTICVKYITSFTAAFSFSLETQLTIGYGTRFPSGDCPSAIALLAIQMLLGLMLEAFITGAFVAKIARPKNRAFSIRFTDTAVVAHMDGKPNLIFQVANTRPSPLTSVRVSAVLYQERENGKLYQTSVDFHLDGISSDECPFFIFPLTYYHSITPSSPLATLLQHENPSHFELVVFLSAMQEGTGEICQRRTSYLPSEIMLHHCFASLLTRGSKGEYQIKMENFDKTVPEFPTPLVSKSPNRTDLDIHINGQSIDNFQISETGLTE
In short: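 Human Kir7.1 (WT or mutant) was transiently co-transfected with EGFP into HEK-293T cells, which were replated next day on poly-L-lysine coverslips. Whole-cell clamp used bath 5 mM KCl, pH 7.4, and pipette 135 mM KCl, pH 7.3. Cells were held at −75 mV, stepped 500 ms to −120 mV, then ramped to 120 mV, every 5 s. Increasing test-compound doses were superfused, then BaCl₂ block; current read at −120 mV; variable-slope Hill fit, mean of n = 5.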

Kir4.1 = molecular target: T4, Kir4.1 (Homo sapiens, UniProt P78508); test: Tl+ flux selectivity assay, Kir4.1; type: cell-based; details: Thallium flux, Kir7.1 over Kir4.1
T4 sequence (P78508 1-379): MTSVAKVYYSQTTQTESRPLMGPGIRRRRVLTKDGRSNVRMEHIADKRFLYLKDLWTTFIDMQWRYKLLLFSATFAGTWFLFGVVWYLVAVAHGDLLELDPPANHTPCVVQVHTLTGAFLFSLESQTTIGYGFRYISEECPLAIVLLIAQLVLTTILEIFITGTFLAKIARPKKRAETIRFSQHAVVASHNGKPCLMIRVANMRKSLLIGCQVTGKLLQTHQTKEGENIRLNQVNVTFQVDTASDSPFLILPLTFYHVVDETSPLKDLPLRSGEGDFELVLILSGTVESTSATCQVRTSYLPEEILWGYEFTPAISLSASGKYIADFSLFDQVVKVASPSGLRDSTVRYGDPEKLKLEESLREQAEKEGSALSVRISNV
In short: as §1

Kir2.2 = molecular target: T5, Kir2.2 (Homo sapiens, UniProt Q14500); test: Tl+ flux selectivity assay, Kir2.2; type: cell-based; details: Thallium flux, Kir7.1 over Kir2.2
T5 sequence (Q14500 1-433): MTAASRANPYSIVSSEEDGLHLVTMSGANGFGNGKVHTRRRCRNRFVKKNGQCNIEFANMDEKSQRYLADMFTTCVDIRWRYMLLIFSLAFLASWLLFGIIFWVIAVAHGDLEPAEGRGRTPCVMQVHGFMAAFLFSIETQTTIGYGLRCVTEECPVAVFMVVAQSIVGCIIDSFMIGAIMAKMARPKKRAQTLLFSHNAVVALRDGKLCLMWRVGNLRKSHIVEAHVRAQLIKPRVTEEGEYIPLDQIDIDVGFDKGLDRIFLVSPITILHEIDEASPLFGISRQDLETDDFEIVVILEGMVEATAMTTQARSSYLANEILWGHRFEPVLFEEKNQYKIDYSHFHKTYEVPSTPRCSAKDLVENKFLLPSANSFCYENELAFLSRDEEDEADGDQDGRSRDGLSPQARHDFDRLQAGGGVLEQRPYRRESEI

Kir7.1-M125R = molecular target: T6, Kir7.1-M125R (Homo sapiens, UniProt O60928, M125R); test: Tl+ flux assay in T-REx-HEK293 cells expressing Kir7.1-M125R; type: cell-based
T6 sequence (O60928 1-360 M125R): T3 sequence (O60928 1-360 M125R)
In short: as §1

Kir2.1 [9] = molecular target: T1, Kir2.1; details: read-out: Kir2.1 IC50; at pH 8.0; ref [24]; cited from earlier work

Kir6.2/SUR1, sequence (Q14654 whole entry): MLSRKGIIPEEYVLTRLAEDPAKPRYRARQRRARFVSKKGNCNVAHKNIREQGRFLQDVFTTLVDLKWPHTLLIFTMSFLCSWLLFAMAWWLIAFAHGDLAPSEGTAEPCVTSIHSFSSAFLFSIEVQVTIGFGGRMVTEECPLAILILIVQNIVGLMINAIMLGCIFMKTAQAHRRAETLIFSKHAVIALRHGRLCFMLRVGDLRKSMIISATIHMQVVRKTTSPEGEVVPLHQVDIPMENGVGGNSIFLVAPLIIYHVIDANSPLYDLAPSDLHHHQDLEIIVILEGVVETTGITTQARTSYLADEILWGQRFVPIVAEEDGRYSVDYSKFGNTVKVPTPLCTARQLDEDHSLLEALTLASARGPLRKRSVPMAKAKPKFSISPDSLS
Kir6.2/SUR1, sequence (Q09428 whole entry partner): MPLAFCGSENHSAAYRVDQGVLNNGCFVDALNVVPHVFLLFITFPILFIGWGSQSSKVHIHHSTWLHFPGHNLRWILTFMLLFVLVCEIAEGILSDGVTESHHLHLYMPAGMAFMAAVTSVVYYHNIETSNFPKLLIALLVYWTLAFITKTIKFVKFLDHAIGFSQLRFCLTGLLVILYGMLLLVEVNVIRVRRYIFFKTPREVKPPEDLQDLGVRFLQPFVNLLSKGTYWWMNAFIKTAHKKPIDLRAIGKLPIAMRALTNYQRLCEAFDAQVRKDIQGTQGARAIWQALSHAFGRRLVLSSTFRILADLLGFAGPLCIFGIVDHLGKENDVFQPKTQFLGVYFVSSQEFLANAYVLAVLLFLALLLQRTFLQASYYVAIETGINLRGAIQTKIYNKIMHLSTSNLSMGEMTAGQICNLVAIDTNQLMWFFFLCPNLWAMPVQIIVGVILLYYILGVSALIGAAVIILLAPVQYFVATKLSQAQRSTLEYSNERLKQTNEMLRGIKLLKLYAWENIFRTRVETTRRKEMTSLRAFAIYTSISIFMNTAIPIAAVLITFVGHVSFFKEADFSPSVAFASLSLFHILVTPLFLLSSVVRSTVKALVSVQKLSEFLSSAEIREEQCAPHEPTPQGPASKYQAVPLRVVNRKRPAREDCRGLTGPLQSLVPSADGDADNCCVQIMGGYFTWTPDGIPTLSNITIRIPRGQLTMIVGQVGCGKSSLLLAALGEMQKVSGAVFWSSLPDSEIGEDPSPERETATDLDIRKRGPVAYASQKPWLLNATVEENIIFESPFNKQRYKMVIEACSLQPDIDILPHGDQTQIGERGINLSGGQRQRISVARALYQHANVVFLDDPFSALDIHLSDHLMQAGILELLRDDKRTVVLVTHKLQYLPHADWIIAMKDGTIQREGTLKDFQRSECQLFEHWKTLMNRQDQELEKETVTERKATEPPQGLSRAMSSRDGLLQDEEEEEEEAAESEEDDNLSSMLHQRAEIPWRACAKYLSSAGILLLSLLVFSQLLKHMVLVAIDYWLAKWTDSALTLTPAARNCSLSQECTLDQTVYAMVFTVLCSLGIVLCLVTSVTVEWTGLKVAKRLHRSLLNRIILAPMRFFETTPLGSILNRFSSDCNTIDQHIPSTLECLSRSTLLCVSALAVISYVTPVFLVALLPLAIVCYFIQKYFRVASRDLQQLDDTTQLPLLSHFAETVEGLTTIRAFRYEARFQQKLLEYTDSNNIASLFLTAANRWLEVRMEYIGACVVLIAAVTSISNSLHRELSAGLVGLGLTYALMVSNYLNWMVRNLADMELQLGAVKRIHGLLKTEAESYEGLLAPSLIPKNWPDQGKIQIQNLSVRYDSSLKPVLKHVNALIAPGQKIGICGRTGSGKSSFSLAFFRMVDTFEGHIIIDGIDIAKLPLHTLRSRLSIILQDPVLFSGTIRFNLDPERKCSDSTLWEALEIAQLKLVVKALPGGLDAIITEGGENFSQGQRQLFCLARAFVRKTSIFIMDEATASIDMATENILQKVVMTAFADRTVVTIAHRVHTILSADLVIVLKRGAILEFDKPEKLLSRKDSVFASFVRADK

SMILES: O=[N+]([O-])c1ccc(CN2CCOCCOCCN(Cc3ccc([N+](=O)[O-])cc3)CCOCC2)cc1 [VU590]
IC50 (Kir7.1 [1]; ref [16]): ~8000 nM and 8000 nM
IC50 (ROMK [2]): 300 nM
IC50 (ROMK [3]; ref [16]): 240 nM

fraction unbound [4]: 0.056
Kir Channel Selectivity (Fold) 6.2 (Kir6.2/SUR1): 1 Fold
Kir Channel Selectivity (Fold) 2.1 (Kir2.1 [5]): >18 Fold
fraction unbound [6]: 0.011
fraction unbound [7]: 0.036
Kir Channel Selectivity (Fold) 2.3 (Kir2.3): >18 Fold
IC50 (Kir7.1 [8]): 470 nM
Kir Channel Selectivity (Fold) 4.1 (Kir4.1): >18 Fold
Kir Channel Selectivity (Fold) 2.2 (Kir2.2): >18 Fold
IC50 (Kir7.1-M125R): 1700 nM
SMILES: CC(C)(C)OC(=O)NC1CCN(Cc2cc(Cl)c3cccnc3c2O)CC1 [Compound 11, tert-Butyl (1-((5-chloro-8-hydroxyquinolin-7-yl)methyl)piperidin-4-yl)carbamate]
Kir Channel Selectivity (Fold) 1.1 (Kir1.1): >18 Fold

SMILES: COc1ccc(CNCc2cccc3ccccc23)cc1 [ML133]
IC50 (Kir2.1 [9]): 300 nM
IC50 (Kir7.1 [1]; ref [24]): 33000 nM
IC50 (ROMK [3]; ref [24]): > 300000 nM
